The results in this text go back to ChEMBL document CHEMBL1126723, “Inhibition and inactivation of presynaptic cholinergic markers using redox-reactive choline analogs” (J Med Chem, 1993).

The species named for data set [1] is Rattus norvegicus. The experiment in a line: Michaelis-Menten constant was reported for high affinity transport of choline. Type of data set: functional. The method, boiled down:
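Rat forebrain crude synaptosome aliquots (0.27–0.3 mg protein) were equilibrated at 30 °C. [3H]choline was added at 10 nM to 10 μM and uptake run 3 min, within the linear range. Parallel 0 °C incubations corrected for nonspecific binding and diffusion. Reactions were stopped by ice cooling, centrifuged at 800g, and the pellets washed with ice-cold KRB.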

For data set [2], the species on record is Rattus norvegicus. The experiment in a line: (§1) Inhibition of high affinity dopamine uptake at concentration of 1 uM. It is filed as functional.
The target in data set [3] is T1, Sodium-dependent serotonin transporter (Rattus norvegicus, UniProt P31652). The experiment in a line: Inhibition of high affinity 5-HT uptake at concentration of 1 uM. It is filed as functional.
Data set [4] has as its target T1, Sodium-dependent serotonin transporter. The experiment in a line: Inhibition constant of high-affinity 5-HT uptake. The method, boiled down: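 Rat forebrain crude synaptosomes took up [3H]serotonin (0.727 Ci/mmol) for 3 min at 30 °C, with and without inhibitor, as for the choline assay. IC50 came from nonlinear regression or Hill plots over 5–10 inhibitor concentrations. Ki was derived with Cheng-Prusoff, using the serotonin transport Km measured over 10 nM to […] substrate.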

Data set [5] has as its target T2, Sodium-dependent dopamine transporter (Rattus norvegicus, UniProt P23977). Described as §1. It is filed as functional.
For data set [6], the target named is T2, Sodium-dependent dopamine transporter. As to the kind of experiment: Inhibition constant of high-affinity dopamine uptake. The method, boiled down:
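Crude synaptosomes from adult male Long-Evans rat forebrain (Gray–Whittaker method) were incubated with [3H]dopamine (0.72 Ci/mmol) for 3 min at 30 °C alongside 0 °C blanks, with inhibitor at 5–10 concentrations between 10 µM and 10 mM. Uptake was stopped on ice and pellets were washed in KRB. IC50 came from regression or Hill plots, and Ki from Cheng–Prusoff using dopamine Km 1.4 µM.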

Substrate in data set [7]: C[N+](C)(C)CC(O)c1ccc(O)c(O)c1
Substrate in data set [8]: C[N+](C)(C)CC(O)c1ccc(O)c(O)c1
This is another data set of the same source.

Substrate in data set [9]: C[N+](C)(C)CC(O)c1ccc(O)c(O)c1
This is another data set of the same source.

Substrate in data set [10]: C[N+](C)(C)CC(O)c1ccc(O)c(O)c1
The source holds these as a separate data set.

Substrate in data set [11]: C[N+](C)(C)CC(O)c1ccc(O)c(O)c1
This is another data set of the same source.

Substrate in data set [12]: C[N+](C)(C)CC(O)c1ccc(O)c(O)c1
The source holds these as a separate data set.

In general, Km refers to the concentration of substrate that gives half-maximal velocity. What is called IC50 is the point on the concentration scale where inhibition reaches its midpoint. One may read the Ki as the dissociation constant of the complex between target and ligand, obtained from inhibition or displacement. Read a high Ki as lower affinity. Consider `C[N+](C)(C)c1cccc(O)c1O`, for which the Km in the data set listed under Rattus norvegicus [1] was determined as 1000 µM. The IC50 stood at 196 µM in the data set listed under Rattus norvegicus [2] and 213 µM in data set [3]. The affinity in data set [4], expressed as Ki, was 90 µM.
For `C[N+](C)(C)CC(O)c1ccc(O)c(O)c1` (centres undefined) [CATECHOLINE], the IC50 in data set [5] stood at 949 µM; in data set [3], 3600 µM. For the same molecule, the inhibitory constant (Ki) was determined as 530 µM in [6] and 390 µM in data set [4].

B1: Sodium-dependent dopamine transporter (Rattus norvegicus), P23977 (protein)
chain: MSKSKCSVGPMSSVVAPAKESNAVGPREVELILVKEQNGVQLTNSTLINPPQTPVEAQERETWSKKIDFLLSVIGFAVDLANVWRFPYLCYKNGGGAFLVPYLLFMVIAGMPLFYMELALGQFNREGAAGVWKICPVLKGVGFTVILISFYVGFFYNVIIAWALHYFFSSFTMDLPWIHCNNTWNSPNCSDAHASNSSDGLGLNDTFGTTPAAEYFERGVLHLHQSRGIDDLGPPRWQLTACLVLVIVLLYFSLWKGVKTSGKVVWITATMPYVVLTALLLRGVTLPGAMDGIRAYLSVDFYRLCEASVWIDAATQVCFSLGVGFGVLIAFSSYNKFTNNCYRDAIITTSINSLTSFSSGFVVFSFLGYMAQKHNVPIRDVATDGPGLIFIIYPEAIATLPLSSAWAAVFFLMLLTLGIDSAMGGMESVITGLVDEFQLLHRHRELFTLGIVLATFLLSLFCVTNGGIYVFTLLDHFAAGTSILFGVLIEAIGVAWFYGVQQFSDDIKQMTGQRPNLYWRLCWKLVSPCFLLYVVVVSIVTFRPPHYGAYIFPDWANALGWIIATSSMAMVPIYATYKFCSLPGSFREKLAYAITPEKDHQLVDRGEVRQFTLRHWLLL
As for B1, the Km in [7] is 1400 µM. Further, in data set [8], the Vmax (pM min-1 mg-1) came out at 53.

B2: Sodium-dependent serotonin transporter (Rattus norvegicus), P31652 (protein)
chain: METTPLNSQKVLSECKDREDCQENGVLQKGVPTTADRAEPSQISNGYSAVPSTSAGDEASHSIPAATTTLVAEIRQGERETWGKKMDFLLSVIGYAVDLGNIWRFPYICYQNGGGAFLLPYTIMAIFGGIPLFYMELALGQYHRNGCISIWRKICPIFKGIGYAICIIAFYIASYYNTIIAWALYYLISSLTDRLPWTSCTNSWNTGNCTNYFAQDNITWTLHSTSPAEEFYLRHVLQIHQSKGLQDLGTISWQLTLCIVLIFTVIYFSIWKGVKTSGKVVWVTATFPYIVLSVLLVRGATLPGAWRGVVFYLKPNWQKLLETGVWVDAAAQIFFSLGPGFGVLLAFASYNKFNNNCYQDALVTSVVNCMTSFVSGFVIFTVLGYMAEMRNEDVSEVAKDAGPSLLFITYAEAIANMPASTFFAIIFFLMLITLGLDSTFAGLEGVITAVLDEFPHIWAKRREWFVLIVVITCVLGSLLTLTSGGAYVVTLLEEYATGPAVLTVALIEAVAVSWFYGITQFCSDVKEMLGFSPGWFWRICWVAISPLFLLFIICSFLMSPPQLRLFQYNYPHWSIVLGYCIGMSSVICIPTYIIYRLISTPGTLKERIIKSITPETPTEIPCGDIRMNAV
As to B2, the Km in [9] stood at 150 µM. Moreover, the Vmax (pM min-1 mg-1) in data set [10] came out at 23.

B3: Sodium- and chloride-dependent creatine transporter 1 (Rattus norvegicus), P28570 (protein)
chain: MAKKSAENGIYSVSGDEKKGPLIVSGPDGAPSKGDGPAGLGAPSSRLAVPPRETWTRQMDFIMSCVGFAVGLGNVWRFPYLCYKNGGGVFLIPYVLIALVGGIPIFFLEISLGQFMKAGSINVWNICPLFKGLGYASMVIVFYCNTYYIMVLAWGFYYLVKSFTTTLPWATCGHTWNTPDCVEIFRHEDCANASLANLTCDQLADRRSPVIEFWENKVLRLSTGLEVPGALNWEVTLCLLACWVLVYFCVWKGVKSTGKIVYFTATFPYVVLVVLLVRGVLLPGALDGIIYYLKPDWSKLGSPQVWIDAGTQIFFSYAIGLGALTALGSYNRFNNNCYKDAIILALINSGTSFFAGFVVFSILGFMATEQGVHISKVAESGPGLAFIAYPRAVTLMPVAPLWAALFFFMLLLLGLDSQFVGVEGFITGLLDLLPASYYFRFQREISVALCCALCFVIDLSMVTDGGMYVFQLFDYYSASGTTLLWQAFWECVVVAWVYGADRFMDDIACMIGYRPCPWMKWCWSFFTPLVCMGIFIFNVVYYKPLVYNNTYVYPWWGEAMGWAFALSSMLCVPLHLLGCLLRAKGTMAERWQHLTQPIWGLHHLEYRAQDADVRGLTTLTPVSESSKVVVVESVM
Regarding B3, in data set [11], the Km worked out at 2040 µM. In addition, in data set [12], the Vmax (pM min-1 mg-1) stood at 22.
